Source: ChEMBL document CHEMBL1123598, “Inactivation of thymidylate synthase at an alternate high-affinity binding site” (J Med Chem, 1987)

Target: T1, Thymidylate synthase (Lactobacillus casei) (UniProt P00469)
T1 sequence (whole entry): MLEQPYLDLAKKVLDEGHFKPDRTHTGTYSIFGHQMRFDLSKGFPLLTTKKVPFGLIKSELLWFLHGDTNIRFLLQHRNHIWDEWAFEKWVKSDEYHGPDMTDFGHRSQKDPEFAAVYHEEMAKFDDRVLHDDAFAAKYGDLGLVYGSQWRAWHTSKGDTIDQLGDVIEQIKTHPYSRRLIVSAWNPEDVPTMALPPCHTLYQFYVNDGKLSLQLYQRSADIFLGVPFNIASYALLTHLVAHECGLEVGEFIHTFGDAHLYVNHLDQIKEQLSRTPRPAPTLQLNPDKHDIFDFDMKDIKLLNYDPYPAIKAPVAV
Experiment: Kinetic constant for the inactivation of Lactobacillus casei thymidylate synthase was determined at the concentration of 60 uM in the absence of substrate
Details: Lacticaseibacillus casei
Outline: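 Enzyme (sp act. 3.2 μM mg⁻¹ min⁻¹) incubated with inhibitor in 0.1 M phosphate buffer, pH 6.8, 30 °C, with no substrate or with substrate at the stated concentration. Aliquots were withdrawn at intervals and residual activity was measured with 50 μM substrate in a 60-s assay. k_obsd was taken from activity loss; k2 and Ka came from the double-reciprocal plot of 1/k_obsd vs 1/[inhibitor].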

SMILES: CC1=CC(=O)c2ccccc2C1=O
- k: 5 se-1
